Laboratory results taken from the M2OR odorant receptor database.

Columns and labels:
Details in all cases: stereoisomer not certain
OR10G2 (Homo sapiens) = target: T1, OR10G2 (Homo sapiens) (UniProt Q8NGC3)
T1 sequence (whole entry): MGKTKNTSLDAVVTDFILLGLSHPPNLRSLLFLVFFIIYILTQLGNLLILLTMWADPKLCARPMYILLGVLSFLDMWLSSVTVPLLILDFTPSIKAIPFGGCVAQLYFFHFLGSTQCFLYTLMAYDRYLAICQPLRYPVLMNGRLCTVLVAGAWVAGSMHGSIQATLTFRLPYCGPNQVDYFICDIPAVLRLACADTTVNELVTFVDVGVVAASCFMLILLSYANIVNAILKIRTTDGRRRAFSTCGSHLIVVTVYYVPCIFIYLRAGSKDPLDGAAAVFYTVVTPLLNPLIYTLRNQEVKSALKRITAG
In short: (§1)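 Transient luciferase assays in mammalian cell lines were common, though methods varied by source. The values come from published papers and their supplementary material, with extra details from the original authors when needed. Responsive refers to a measured signal the original authors judged statistically different from baseline, and non-responsive (inactive) to the remainder.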

OR10G3 (Homo sapiens) = target: T2, OR10G3 (Homo sapiens) (UniProt Q8NGC4)
T2 sequence (whole entry): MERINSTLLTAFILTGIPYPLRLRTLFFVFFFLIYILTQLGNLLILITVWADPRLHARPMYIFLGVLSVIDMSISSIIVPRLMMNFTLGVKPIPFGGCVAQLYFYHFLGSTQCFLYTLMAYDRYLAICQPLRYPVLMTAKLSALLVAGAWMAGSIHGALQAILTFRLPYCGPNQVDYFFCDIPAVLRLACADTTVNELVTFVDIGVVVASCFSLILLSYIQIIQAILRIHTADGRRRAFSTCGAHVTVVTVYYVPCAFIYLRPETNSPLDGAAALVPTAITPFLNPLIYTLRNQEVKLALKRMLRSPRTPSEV
In short: as §1

OR10G4 (Homo sapiens) = target: T3, OR10G4 (Homo sapiens) (UniProt Q8NGN3)
T3 sequence (whole entry): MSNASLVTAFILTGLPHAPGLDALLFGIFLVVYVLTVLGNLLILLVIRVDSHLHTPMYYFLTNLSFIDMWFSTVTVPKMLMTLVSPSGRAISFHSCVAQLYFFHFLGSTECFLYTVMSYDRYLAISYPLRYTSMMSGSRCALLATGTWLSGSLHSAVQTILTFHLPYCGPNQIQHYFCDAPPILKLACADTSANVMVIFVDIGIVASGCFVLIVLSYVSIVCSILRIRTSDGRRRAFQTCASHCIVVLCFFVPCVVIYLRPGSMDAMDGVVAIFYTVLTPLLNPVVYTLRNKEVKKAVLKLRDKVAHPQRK
In short: as §1

OR10G6 (Homo sapiens) = target: T4, OR10G6 (Homo sapiens) (UniProt Q8NH81)
T4 sequence (whole entry): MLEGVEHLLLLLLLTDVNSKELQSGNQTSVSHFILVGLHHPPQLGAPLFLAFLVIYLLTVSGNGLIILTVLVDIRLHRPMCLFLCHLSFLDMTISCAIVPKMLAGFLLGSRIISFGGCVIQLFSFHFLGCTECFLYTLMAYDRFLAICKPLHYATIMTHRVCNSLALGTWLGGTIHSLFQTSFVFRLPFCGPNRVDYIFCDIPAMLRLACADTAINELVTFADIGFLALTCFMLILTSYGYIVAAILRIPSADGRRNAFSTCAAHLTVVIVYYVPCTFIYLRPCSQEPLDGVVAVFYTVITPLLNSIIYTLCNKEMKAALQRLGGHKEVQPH
In short: as §1

OR10G7 (Homo sapiens) = target: T5, OR10G7 (Homo sapiens) (UniProt Q8NGN6)
T5 sequence (whole entry): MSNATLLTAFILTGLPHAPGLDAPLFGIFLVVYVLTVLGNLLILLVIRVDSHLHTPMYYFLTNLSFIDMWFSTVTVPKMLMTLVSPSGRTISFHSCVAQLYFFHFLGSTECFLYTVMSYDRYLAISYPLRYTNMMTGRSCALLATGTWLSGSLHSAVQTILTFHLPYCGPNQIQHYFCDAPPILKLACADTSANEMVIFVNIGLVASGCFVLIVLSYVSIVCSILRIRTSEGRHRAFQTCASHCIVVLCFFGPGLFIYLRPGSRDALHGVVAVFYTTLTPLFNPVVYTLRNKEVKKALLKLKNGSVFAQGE
In short: as §1

OR10G8 (Homo sapiens) = target: T6, OR10G8 (Homo sapiens) (UniProt Q8NGN5)
T6 sequence (whole entry): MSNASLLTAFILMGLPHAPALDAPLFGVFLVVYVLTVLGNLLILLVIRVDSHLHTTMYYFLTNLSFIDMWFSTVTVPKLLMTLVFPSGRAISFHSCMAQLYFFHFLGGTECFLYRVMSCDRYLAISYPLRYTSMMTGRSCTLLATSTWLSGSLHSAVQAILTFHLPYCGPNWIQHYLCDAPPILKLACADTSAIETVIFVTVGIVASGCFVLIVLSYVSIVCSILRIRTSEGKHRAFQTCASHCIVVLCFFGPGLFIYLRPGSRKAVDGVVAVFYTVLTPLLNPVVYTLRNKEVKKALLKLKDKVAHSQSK
In short: as §1

OR10G9 (Homo sapiens) = target: T7, OR10G9 (Homo sapiens) (UniProt Q8NGN4)
T7 sequence (whole entry): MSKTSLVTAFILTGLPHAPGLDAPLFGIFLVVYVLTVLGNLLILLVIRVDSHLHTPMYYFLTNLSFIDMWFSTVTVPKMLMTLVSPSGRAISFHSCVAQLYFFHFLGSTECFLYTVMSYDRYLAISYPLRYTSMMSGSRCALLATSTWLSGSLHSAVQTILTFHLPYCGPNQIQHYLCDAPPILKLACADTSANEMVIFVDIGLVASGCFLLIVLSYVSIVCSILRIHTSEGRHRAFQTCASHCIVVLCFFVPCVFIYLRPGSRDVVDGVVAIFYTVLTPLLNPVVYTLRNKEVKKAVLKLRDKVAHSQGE
In short: as §1

OR10H1 (Homo sapiens) = target: T8, OR10H1 (Homo sapiens) (UniProt Q9Y4A9)
T8 sequence (whole entry): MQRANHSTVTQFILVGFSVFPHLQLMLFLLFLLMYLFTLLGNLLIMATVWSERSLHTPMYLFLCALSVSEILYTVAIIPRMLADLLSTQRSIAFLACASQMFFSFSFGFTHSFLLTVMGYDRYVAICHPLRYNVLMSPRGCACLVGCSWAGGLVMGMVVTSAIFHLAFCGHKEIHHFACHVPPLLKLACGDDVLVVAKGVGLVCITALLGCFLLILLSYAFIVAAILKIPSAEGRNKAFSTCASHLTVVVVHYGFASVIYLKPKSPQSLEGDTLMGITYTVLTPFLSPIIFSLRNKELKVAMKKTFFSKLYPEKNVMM
In short: as §1

OR10H2 (Homo sapiens) = target: T9, OR10H2 (Homo sapiens) (UniProt O60403)
T9 sequence (whole entry): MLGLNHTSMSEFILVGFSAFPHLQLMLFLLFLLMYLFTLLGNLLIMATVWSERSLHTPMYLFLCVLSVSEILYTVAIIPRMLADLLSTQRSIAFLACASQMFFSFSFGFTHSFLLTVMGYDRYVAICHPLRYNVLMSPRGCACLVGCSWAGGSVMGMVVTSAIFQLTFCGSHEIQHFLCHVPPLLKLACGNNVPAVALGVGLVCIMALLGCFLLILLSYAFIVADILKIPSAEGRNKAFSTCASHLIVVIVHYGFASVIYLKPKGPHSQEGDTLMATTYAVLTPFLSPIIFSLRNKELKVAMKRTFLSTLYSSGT
In short: as §1

OR10H3 (Homo sapiens) = target: T10, OR10H3 (Homo sapiens) (UniProt O60404)
T10 sequence (whole entry): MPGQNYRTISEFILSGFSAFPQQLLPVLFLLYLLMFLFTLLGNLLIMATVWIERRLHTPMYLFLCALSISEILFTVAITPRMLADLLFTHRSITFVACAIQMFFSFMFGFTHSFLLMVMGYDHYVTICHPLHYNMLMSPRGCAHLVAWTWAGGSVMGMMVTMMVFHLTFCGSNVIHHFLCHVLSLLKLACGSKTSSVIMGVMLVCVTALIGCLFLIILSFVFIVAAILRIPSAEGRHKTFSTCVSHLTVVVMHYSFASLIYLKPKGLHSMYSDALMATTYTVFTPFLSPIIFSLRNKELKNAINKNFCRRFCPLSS
In short: as §1

Measured: odorant receptor agonist call;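 also: active if original authors judged signal statistically different from baseline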

CCCCCC(=O)C(C)C(C)=O (stereo not given)
inactive: all assays above
